GASC1 inh = KDM4C (human) demethylase inhibition; Q9H3R0; GST-KDM4C 2-372, H3K9me3 peptide, LANCE TR-FRET; inhibition, % at 12.5 µM; actives 0.15% (n = 96,000); AID 720574;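 active = mean replicate inhibition above about 25%, with at least 55% of replicates also reaching it, limit read from the data, passing the limit was not always enough; inconclusive = only one of those two conditions met; inactive = neither condition met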
Target sequence (Q9H3R0 2-372 limits assumed): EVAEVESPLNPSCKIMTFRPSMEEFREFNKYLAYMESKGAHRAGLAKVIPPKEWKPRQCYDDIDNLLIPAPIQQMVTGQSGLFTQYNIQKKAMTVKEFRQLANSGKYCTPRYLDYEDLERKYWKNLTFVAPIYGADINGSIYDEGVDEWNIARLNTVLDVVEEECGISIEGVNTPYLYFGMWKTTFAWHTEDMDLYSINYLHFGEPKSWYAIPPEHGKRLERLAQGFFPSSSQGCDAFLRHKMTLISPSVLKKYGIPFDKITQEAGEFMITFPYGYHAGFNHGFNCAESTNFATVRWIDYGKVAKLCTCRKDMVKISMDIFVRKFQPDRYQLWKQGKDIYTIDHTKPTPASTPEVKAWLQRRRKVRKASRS
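reagent = H3K9me3 peptide substrate, Fe(II), 2-oxoglutarate | system = GST-tagged GASC-1 (JMJD2C) catalytic fragment, aa 2-372 | amount = enzyme final amount 10 nM | read-out = Fall in 671/618 emission ratio as inhibition | medium = HEPES buffer, pH 7.5, plus ascorbate | schedule = 30 min reaction, 60 min detection, RT | measured by = LANCE TR-FRET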
T cruzi growth-1 = blocks T. cruzi growth in NIH3T3 culture; actives 5.9% (n = 77,000); inhibition, % at 8.34 µM; T. cruzi beta-gal in NIH3T3, GalScreen luminescence, 90 h;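 active = mean inhibition above about 93%, with at least 55% of replicates each passing it, limit read from the data, passing the limit was not always enough; inconclusive = only one of those two conditions holds; inactive = neither condition holds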
Pf Dd2 inh = inhibitors of Plasmodium falciparum Dd2 growth. activity change, % at 10 µM. P. falciparum Dd2 growth, SYBR Green, 72 h; hits give low values. actives 2.3% (n = 94,000); in the data active = activity change below about -80%; inconclusive = no clear call, values can overlap the other calls
IDH1 mut inh = inhibitors of human IDH1 R132H; AID 624101; IDH1 R132H reductase, diaphorase/resazurin fluorescence, 60 min; O75874; actives 0.18% (n = 70,000); inhibition, % at 10 µM; in the data active = inhibition above about 34%; inconclusive = no clear call, values can overlap the other calls; inactive = below about 11%
Target sequence (O75874 whole entry R132H): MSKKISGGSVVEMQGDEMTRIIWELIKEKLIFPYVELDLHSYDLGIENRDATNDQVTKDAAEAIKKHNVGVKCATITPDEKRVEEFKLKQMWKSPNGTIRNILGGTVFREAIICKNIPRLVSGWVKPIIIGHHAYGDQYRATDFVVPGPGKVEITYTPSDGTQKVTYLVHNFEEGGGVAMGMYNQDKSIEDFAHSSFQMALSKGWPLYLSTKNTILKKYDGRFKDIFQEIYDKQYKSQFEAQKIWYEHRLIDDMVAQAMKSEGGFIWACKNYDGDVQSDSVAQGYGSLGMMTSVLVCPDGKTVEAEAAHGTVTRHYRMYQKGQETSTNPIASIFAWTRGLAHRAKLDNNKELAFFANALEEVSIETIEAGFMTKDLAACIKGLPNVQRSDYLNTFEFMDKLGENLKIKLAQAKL
T cruzi growth-2 = inhibitors of T. cruzi proliferation | shares compounds with T cruzi growth-1 | actives 72% (n = 5,600) | AID 651739 | T. cruzi beta-gal in NIH3T3, GalScreen luminescence, 90 h | inhibition, % at 8.35 µM;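 active = mean replicate inhibition above about 95% and at least 55% of replicates individually reaching it, limit read from the data; inconclusive = only one of the two criteria is met; inactive = neither criterion is met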
T cruzi growth-3 = blocks T. cruzi growth in NIH3T3 host cells. shares compounds with T cruzi growth-1. T. cruzi beta-gal in NIH3T3, GalScreen luminescence, 90 h. inhibition, % at 2.09 µM. actives 21% (n = 5,600);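 active = mean inhibition above about 95%, with at least 55% of replicates also reaching it, limit read from the data; inconclusive = meets just one of the two conditions; inactive = meets neither condition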
3T3 cytotox = NIH/3T3 (mouse) viability loss; shares compounds with T cruzi growth-1; NIH/3T3 viability, CellTiter-Glo ATP luminescence, 90 h; cytotoxicity (signal decrease), % at 8.35 µM; actives 14% (n = 5,600); AID 651742;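 active = mean signal decrease across replicates above about 35% based on untreated-well scatter, with enough replicates individually passing, limit read from the data; inconclusive = no rule stated though some were filed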
NIH3T3 tox 2 = NIH/3T3 (mouse) viability loss. shares compounds with T cruzi growth-1. NIH/3T3 viability, CellTiter-Glo ATP luminescence, 90 h. inhibition, % at 24.9 µM. actives 56% (n = 5,600). AID 651744;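 active = mean loss of cell viability signal at or above a set limit, and enough replicates individually reaching it; inconclusive = meets only the mean limit or only the replicate share; inactive = meets neither condition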
Of the large screens only hits and unclear results are named; the others gave an inactive call (follow-up assays come after a bar, where shown). A selection: hits, their analogues and other compounds. The true share with any hit is near 5.8%.

C/C=C/c1ccc([C@H]2[C@H](CO)N3CCCCN(S(=O)(=O)c4ccc(OC)cc4)C[C@@H]23)cc1	T cruzi growth-1 100.1 (no result: IDH1 mut inh) | T cruzi growth-2 107.6 | T cruzi growth-3 inactive | 3T3 cytotox inactive | NIH3T3 tox 2 102.0
C[C@H](CO)N1C[C@H](C)[C@@H](CN(C)S(=O)(=O)c2cn(C)cn2)OCCCC[C@H](C)Oc2ccc(NC(=O)CCC(F)(F)F)cc2C1=O	none (no result: IDH1 mut inh)
CCCC#Cc1ccc([C@H]2[C@@H](CO)N(C(C)=O)[C@H]2CNC(=O)C2CCCC2)cc1	none (no result: T cruzi growth-1, IDH1 mut inh)
CNC[C@@H]1OCCCC[C@H](C)Oc2ccc(NC(=O)CCC(F)(F)F)cc2C(=O)N([C@@H](C)CO)C[C@@H]1C	T cruzi growth-1 97.7 | T cruzi growth-2 inconclusive | T cruzi growth-3 inactive | 3T3 cytotox inactive | NIH3T3 tox 2 inactive
O=C(O)CCCCCC(=O)N/N=C/c1ccoc1	none (no result: GASC1 inh, T cruzi growth-1, Pf Dd2 inh)
O=C(C1CC1)N1CCCCN2[C@@H](CO)[C@H](c3ccc(-c4cccc(F)c4)cc3)[C@@H]2C1	T cruzi growth-1 inconclusive (no result: IDH1 mut inh) | T cruzi growth-2 100 | T cruzi growth-3 inactive | 3T3 cytotox inactive | NIH3T3 tox 2 37
C[C@@H]1CCCCO[C@@H](CN(C)Cc2ccncc2)[C@H](C)CN([C@@H](C)CO)C(=O)c2cc(NC(=O)Nc3ccc(F)cc3)ccc2O1	none
O=C(c1ccc2c(c1)OCO2)N1CCCCN2[C@@H](CO)[C@@H](c3ccc(-c4ccccc4)cc3)[C@@H]2C1	T cruzi growth-1 103.6 (no result: IDH1 mut inh) | T cruzi growth-2 99.8 | T cruzi growth-3 inactive | 3T3 cytotox inconclusive | NIH3T3 tox 2 101.7
C[C@H](O)C#Cc1ccc([C@H]2[C@@H](CO)N3CCCCN(C(=O)c4cccc(F)c4)C[C@@H]23)cc1	T cruzi growth-1 104 (no result: IDH1 mut inh) | T cruzi growth-2 inactive | T cruzi growth-3 inactive | 3T3 cytotox inactive | NIH3T3 tox 2 inactive
O=C(C[C@H]1CC[C@H]2[C@@H](COC[C@@H](O)CN2C(=O)Nc2cccc(Cl)c2)O1)N1CCCCC1	none (no result: IDH1 mut inh)
C[C@H](CO)N1C[C@H](C)[C@H](CN(C)Cc2ccncc2)Oc2ccc(NS(=O)(=O)c3ccccc3)cc2CC1=O	none
Cc1noc(C)c1NC(=O)N(C)C[C@@H]1Oc2c(NC(=O)CCCCCC(=O)Nc3ccccc3N)cccc2C(=O)N([C@@H](C)CO)C[C@@H]1C	none (no result: T cruzi growth-1)
CCNC(=O)[C@H]1[C@H](CO)[C@H]2Cn3c(ccc(C4=CCCC4)c3=O)[C@@H]1N2Cc1ccccc1	none (no result: IDH1 mut inh)
COc1ccc(NC(=O)N(C)C[C@H]2Oc3cc(C#CCC(C)C)ccc3S(=O)(=O)N([C@@H](C)CO)C[C@@H]2C)cc1	T cruzi growth-1 95.2 | T cruzi growth-2 105.9 | T cruzi growth-3 inactive | 3T3 cytotox inactive | NIH3T3 tox 2 89.1
C/C=C/c1ccc([C@H]2[C@@H](CO)N3CCCCN(S(=O)(=O)c4ccc(OC)cc4)C[C@H]23)cc1	none (no result: IDH1 mut inh)
COc1ccc(S(=O)(=O)N[C@H]2CC[C@@H](CC(=O)O)O[C@H]2CO)cc1	none
C[C@H](CO)N1C[C@H](C)[C@@H](CN(C)Cc2ccc(C(=O)Nc3ccccc3N)cc2)OCc2cnnn2CCCC1=O	T cruzi growth-1 110 (no result: IDH1 mut inh) | T cruzi growth-2 106 | T cruzi growth-3 inactive | 3T3 cytotox inactive | NIH3T3 tox 2 inconclusive
O=C(C[C@@H]1CC[C@@H]2[C@H](COC[C@@H](O)CN2Cc2nccs2)O1)N1CCC(Cc2ccccc2)CC1	T cruzi growth-1 165 (no result: Pf Dd2 inh, IDH1 mut inh) | T cruzi growth-2 inactive | T cruzi growth-3 inactive | 3T3 cytotox inactive | NIH3T3 tox 2 inactive
C[C@@H]1CN([C@@H](C)CO)C(=O)c2cc(NS(=O)(=O)c3ccc(Cl)cc3)ccc2O[C@@H](C)CCCCO[C@H]1CN(C)S(=O)(=O)c1ccc(Cl)cc1	T cruzi growth-1 110.6 | T cruzi growth-2 108.1 | T cruzi growth-3 inactive | 3T3 cytotox inactive | NIH3T3 tox 2 inactive
CCN(CC)CCNc1ncnc(N)c1[N+](=O)[O-]	none (no result: GASC1 inh, T cruzi growth-1, Pf Dd2 inh)
O=C(c1ccc2c(c1)OCO2)N1CCCCN2[C@H](CO)[C@H](c3ccc(-c4ccccc4)cc3)[C@@H]2C1	none (no result: IDH1 mut inh)
C[C@@H]1CN([C@@H](C)CO)S(=O)(=O)c2ccc(C#CC3CC3)cc2O[C@H]1CN(C)Cc1cncnc1	none
COc1ccccc1NC(=O)N1CCCCN2[C@H](CO)[C@H](c3ccc(-c4cccc(C)c4)cc3)[C@@H]2C1	T cruzi growth-1 inconclusive (no result: IDH1 mut inh) | T cruzi growth-2 107 | T cruzi growth-3 103 | 3T3 cytotox inactive | NIH3T3 tox 2 inconclusive
COc1ccccc1S(=O)(=O)N(C)C[C@H]1Oc2cc(Br)ccc2S(=O)(=O)N([C@@H](C)CO)C[C@H]1C	none (no result: T cruzi growth-1, IDH1 mut inh)
COC(=O)C[C@@H]1CC[C@@H]2[C@H](COc3ccc(NS(=O)(=O)c4ccc(C)cc4)cc3C(=O)N2C)O1	T cruzi growth-1 107 (no result: IDH1 mut inh) | T cruzi growth-2 100 | T cruzi growth-3 inactive | 3T3 cytotox inactive | NIH3T3 tox 2 inactive
COc1ccc(NC(=O)N(C)C[C@@H]2Oc3c(NC(=O)c4ccc(-c5nccs5)cc4)cccc3C(=O)N([C@@H](C)CO)C[C@H]2C)cc1	none (no result: IDH1 mut inh)
CC=Cc1ccc2n(c1=O)C[C@H]1[C@H](CO)[C@@H](C(=O)NCC)[C@@H]2N1C(C)=O (mixture of isomers)	none (no result: IDH1 mut inh)
COCC(=O)Nc1ccc2c(c1)OC[C@@H](C)N(Cc1ccccc1OC)C[C@@H](C)[C@@H](OC)CN(C)C2=O	none (no result: Pf Dd2 inh)
CC(C)CC#Cc1ccc2c(c1)O[C@H](CN(C)C(=O)Nc1ccccc1F)[C@@H](C)CN([C@H](C)CO)S2(=O)=O	T cruzi growth-1 91.7 | T cruzi growth-2 107.4 | T cruzi growth-3 inactive | 3T3 cytotox inactive | NIH3T3 tox 2 67.8
CC(C)NC(=O)Nc1ccc2c(c1)C(=O)N([C@@H](C)CO)C[C@@H](C)[C@@H](CN(C)Cc1ccc(C(=O)O)cc1)OCCCC[C@@H](C)O2	none
C[C@@H]1CN([C@H](C)CO)C(=O)Cc2cc(NC(=O)Nc3ccccc3)ccc2O[C@@H]1CN(C)Cc1ccc(Cl)c(Cl)c1	T cruzi growth-1 102.3 (no result: IDH1 mut inh) | T cruzi growth-2 108.4 | T cruzi growth-3 inactive | 3T3 cytotox inactive | NIH3T3 tox 2 104.0

Screening data from PubChem BioAssay.
